The nature of data set [1]: Thermodynamic turbidimetric aqueous solubility assay. The format is physicochemical. The note with it: for aqueous solubility (in words): turbidity at 620 nm in H2O; for solubility: pure water with 1% DMSO, 37 °C, water, kinetic from dmso stock. An outline of the steps: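 DMSO solutions of test compound were serially diluted from 40 mM to 0.1 mM. Each was diluted 2 μL into ~198 μL pure water and shaken on a rotary shaker at 37 °C for 1–2 h to reach equilibrium solubility. Turbidity was measured as absorbance at 620 nm. Triplicate wells, reported as means ± SD.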

The subject of data set [2] is INS-1 β-cells. The note with it: cited from earlier work.
The subject of data set [3] is INS-1 β cells. The data set is described as follows: INS-1 cell viability against thapsigargin. The format is cell-based, rat. Particulars: TG 18 nM, 72 h, CellTiter-Glo. The procedure, abridged: (§1)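 INS-1 cells were plated in RPMI 1640 with 10% FBS at 5 × 10^3 cells/well and held 24 h at 37 °C. Test compound was pin-transferred, then stressor was added in medium: TG 18 nM or BFA 0.2 μg/mL. After 72 h the medium was removed and CellTiter-Glo (intracellular ATP) added; luminescence was read after 10 min. DMSO without stressor was normalized as 1. Data are means of 3 replicate wells, with 3 independent experiments.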

Data set [4] has as its system INS-1 β cells. The data set is described as follows: INS-1 cell viability against brefeldin A. The format is cell-based, rat. Particulars: BFA 0.2 μg/mL, 72 h, CellTiter-Glo. An outline of the steps: as §1
The subject of data set [5] is INS-1 β-cells. Kind of data set: INS-1 β-cell viability against tunicamycin. It counts as cell-based, rat. The note with it: INS-1 cells, Tm. The procedure, abridged:
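Rat INS-1 cells in RPMI 1640 with 10% FBS were seeded at 5 × 10^3 cells/well and held 24 h at 37 °C. Test compound was added as ten 2-fold serial titration points, then tunicamycin at 0.15 μg/mL final, for 72 h co-treatment. Viability was read as CellTiter-Glo luminescence (ATP) after 10 min. Maximum activity is % rescue, with Tm alone set as 0% and DMSO without Tm as 100%. EC50 was derived by curve fitting. Run in triplicate.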

Converted amounts (≈) assume the structure as drawn. “Also recorded” adds a separate entry of the source.

The term solubility denotes the dissolved amount per volume that the medium holds.

On to `Cc1ccc(C)c(NC(=O)c2nnn(-c3cccc(Cl)c3C)c2C)c1` [Compound 1, 1-(3-chloro-2-methylphenyl)-N-(2,5-dimethylphenyl)-5-methyl-1H-1,2,3-triazole-4-carboxamide, reference compound], for which the “aqueous solubility (in words)” value in data set [1] is “poor aqueous solubility; also recorded: limited aqueous solubility; also recorded: aqueous insolubility”. In addition, the “concentration at which β cell protective activity is exhibited” value in the data set on INS-1 β-cells [2] (narrow range of doses) was 5~10 μM. In addition, in the data set on INS-1 β-cells [2] (protection of β cells against ER stress), the maximal activity is listed as 97%.

In data set [1], `Cc1ccc(C)c(CNC(=O)CNC(=O)c2cccc(Cl)c2C)c1` [Compound 5a, 3-Chloro-N-(2-((2,5-dimethylbenzyl)amino)-2-oxoethyl)-2-methylbenzamide] yielded a solubility of around 75 µM (≈ 25.9 µg/mL).

Take `Cc1c(Cl)cccc1C(=O)NCC(=O)NCCc1ccc(O)cc1` [Compound 5f, 3-Chloro-N-(2-((4-hydroxyphenethyl)amino)-2-oxoethyl)-2-methylbenzamide]: the solubility in data set [1] was around 200 µM (≈ 69.4 µg/mL).

Take `Cc1c(Cl)cccc1C(=O)NCC(=O)NCc1ccc(C(F)(F)F)cc1` [Compound 5g, 3-Chloro-2-methyl-N-(2-oxo-2-((4-(trifluoromethyl)benzyl)amino)ethyl)benzamide]: the “aqueous solubility (in words)” value in data set [1] was “improved water solubility compare to 1”.

`COc1cc(CNC(=O)CNC(=O)c2cccc(Cl)c2C)ccc1O` [Compound 5h, 3-Chloro-N-(2-((4-hydroxy-3-methoxybenzyl)amino)-2-oxoethyl)-2-methylbenzamide]: the “aqueous solubility (in words)” value in data set [1] is reported as “improved water solubility compare to 1”.

Consider `O=C(CNC(=O)c1cccc(O)c1)NCc1ccc(C(F)(F)F)cc1` [Compound 5m, 3-Hydroxy-N-(2-oxo-2-((4-(trifluoromethyl)benzyl)amino)ethyl)benzamide], for which the “reduction in viability of INS-1 cells treated with TG” value in the data set with INS-1 β cells [3] is “significantly reversed”. For the same compound, in the data set on INS-1 β cells [4], the “reduction in viability of INS-1 cells treated with BFA” value is “significantly reversed”.

Turning to `COc1cc(CNC(=O)CNC(=O)c2cccc(O)c2)ccc1O` [Compound 5n, 3-Hydroxy-N-(2-((4-hydroxy-3-methoxybenzyl)amino)-2-oxoethyl)benzamide], the “β-cell protective activity (in words)” value in the data set on INS-1 β-cells [5] is reported as “significantly compromised activity”.

Turning to `COc1cc(C(=O)NCC(=O)NCc2ccc(C(F)(F)F)cc2)ccc1O` [Compound 5o, 4-hydroxy-3-methoxy-N-(2-oxo-2-((4-(trifluoromethyl)benzyl)amino)ethyl)benzamide], in the data set with INS-1 β-cells [5], the “β-cell protective activity (in words)” value is “significantly compromised activity”.

For `Cc1c(Cl)cccc1C(=O)NC(C)C(=O)NCc1ccc(C(F)(F)F)cc1` (stereo not shown) [Compound 5p, 3-Chloro-2-methyl-N-(1-oxo-1-((4-(trifluoromethyl)benzyl)amino)propan-2-yl)benzamide], the “β-cell protective activity (in words)” value in the data set with INS-1 β-cells [5] is on record as “significantly less or not active”.

Take `Cc1c(Cl)cccc1C(=O)NC(Cc1ccc(O)cc1)C(=O)NCc1ccc(C(F)(F)F)cc1` (stereo not shown) [Compound 5q, 3-Chloro-N-(3-(4-hydroxyphenyl)-1-oxo-1-((4-(trifluoromethyl)benzyl)amino)propan-2-yl)-2-methylbenzamide]: in the data set with INS-1 β-cells [5], the “β-cell protective activity (in words)” value is listed as “significantly less or not active”.
